In the library only some 3.7% were active in any assay of this set; here they are far more common.
KCNQ1 block: inhibitors of human KCNQ1 channel, primary screen, cell-based, thallium flux, high-throughput; Potassium voltage-gated channel subfamily KQT member 1 (Homo sapiens), P51787; CHO-K1 KCNQ1, FluxOR thallium flux fluorescence; stronger effect = higher value; B-score at 10 µM; 1.3% of 310,000 active; AID 2642, 2010;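 active means compounds whose thallium flux B-score, printed positive for inhibition, exceeds three library SD while starting fluorescence stays within three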;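 further: channel opened by potassium depolarization with thallium stimulus after 20 min compound exposure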
KCNK3 block: human KCNK3 channel inhibitors, primary screen, CHO cells, FluxOR thallium flux, B-score | AID 602410, 2012 | Potassium channel subfamily K member 3 (Homo sapiens), O14649 | B-score at 10 µM | FluxOR fluorescence; stronger effect = lower value | 0.84% of 340,000 active;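 active means B-score under library mean minus 4 SD, starting fluorescence ratio at most library mean plus 5 SD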;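 further: more negative B-score means stronger inhibition of thallium flux through KCNK3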
hERG protect: hERG rescue from dofetilide block, primary screen, cell-based, CHO-hERG, FluxOR thallium flux, dofetilide IC70; Voltage-gated inwardly rectifying potassium channel KCNH2 (Homo sapiens), Q12809; 0.51% of 310,000 active; activation (rescue from dofetilide block), less the hit threshold, % at 10 µM; dofetilide IC70 present;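 active means activation above the mean of controls blocked by dofetilide plus 5 SD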;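 further: thallium influx through hERG after potassium depolarization seen as dye fluorescence rise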
Target sequence (Q12809 whole entry, looked up): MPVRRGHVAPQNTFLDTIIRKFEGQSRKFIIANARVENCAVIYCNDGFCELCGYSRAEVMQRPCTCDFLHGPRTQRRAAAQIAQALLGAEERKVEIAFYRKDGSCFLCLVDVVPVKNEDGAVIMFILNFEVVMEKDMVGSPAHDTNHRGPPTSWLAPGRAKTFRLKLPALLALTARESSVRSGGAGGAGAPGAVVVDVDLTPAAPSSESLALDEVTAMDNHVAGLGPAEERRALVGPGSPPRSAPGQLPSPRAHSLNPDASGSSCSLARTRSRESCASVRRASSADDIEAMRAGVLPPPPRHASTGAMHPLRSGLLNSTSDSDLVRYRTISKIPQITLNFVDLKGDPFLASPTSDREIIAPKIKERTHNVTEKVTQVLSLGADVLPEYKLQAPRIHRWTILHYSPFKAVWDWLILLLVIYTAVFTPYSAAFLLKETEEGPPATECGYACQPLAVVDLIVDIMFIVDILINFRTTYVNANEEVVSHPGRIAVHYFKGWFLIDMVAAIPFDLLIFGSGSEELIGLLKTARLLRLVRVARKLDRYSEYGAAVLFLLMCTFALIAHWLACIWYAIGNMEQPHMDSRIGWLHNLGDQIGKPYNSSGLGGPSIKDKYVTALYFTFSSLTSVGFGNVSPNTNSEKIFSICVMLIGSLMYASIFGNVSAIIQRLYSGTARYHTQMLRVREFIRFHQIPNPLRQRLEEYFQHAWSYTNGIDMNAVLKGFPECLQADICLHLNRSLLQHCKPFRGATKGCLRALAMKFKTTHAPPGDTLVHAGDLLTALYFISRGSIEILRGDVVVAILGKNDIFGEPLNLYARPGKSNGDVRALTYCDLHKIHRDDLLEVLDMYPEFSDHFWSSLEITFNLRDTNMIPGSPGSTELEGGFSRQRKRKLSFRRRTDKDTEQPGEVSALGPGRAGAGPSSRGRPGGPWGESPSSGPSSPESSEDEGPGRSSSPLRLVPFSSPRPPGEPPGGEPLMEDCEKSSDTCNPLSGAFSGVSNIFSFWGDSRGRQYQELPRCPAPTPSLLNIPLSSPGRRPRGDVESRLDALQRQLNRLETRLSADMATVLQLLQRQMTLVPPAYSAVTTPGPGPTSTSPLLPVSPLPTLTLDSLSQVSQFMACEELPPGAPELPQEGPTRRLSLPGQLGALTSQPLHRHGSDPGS
Kir21 block: inhibitors of mouse Kir2.1 inward-rectifier potassium channel. B-score at 10 µM. 0.85% of 310,000 active. HEK293-Kir2.1, FluxOR thallium flux fluorescence; stronger effect = lower value. AID 1672, 2009. Inward rectifier potassium channel 2 (Mus musculus), P35561;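 active means fluorescence ratio B-score at or below minus 3 SD of library scores, with starting-brightness B-score within 2 SD, cut at about -4.2 in these data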;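 further: channel flux triggered by added potassium and thallium sulfate stimulus; B-score of peak minus minimum fluorescence over baseline after thallium stimulus; more negative B-score means stronger Kir2.1 block with less thallium influx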
KCNQ1 pot: potentiators or activators of KCNQ1 channel, primary screen, cell-based, thallium flux, high-throughput | CHO-K1 KCNQ1, thallium flux FluxOR fluorescence; stronger effect = higher value | 0.35% of 310,000 active | Potassium voltage-gated channel subfamily KQT member 1 (Homo sapiens), P51787 | B-score at 10 µM;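 active means fluorescence ratio B-score, a plate-corrected score, at least three library SD, with initial intensity B-score within 5 SD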
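Medium – assay buffer, equal DMSO in all wells · Material – CHO-K1 cell line with stable KCNQ1 potassium channel expression · Signal – kinetic FluxOR thallium fluorescence, 10-s 1-Hz baseline, 110-s post-stimulus read · Compound – single concentration per compound, DMSO matched to controls · Schedule – 37 °C overnight plating, 90-min dark dye load, 20-min compound pretreatment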
KCNK9 inh: KCNK9 potassium channel inhibitors, primary screen, HEK293 cells, thallium flux. FluxOR thallium flux fluorescence; stronger effect = lower value. B-score at 10 µM. 1.2% of 310,000 active;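 active means ratio B-score over 3 SD below the library mean, with starting fluorescence within 5 SD of its mean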;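 further: negative B-score means less thallium flux so channel inhibition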
KCNK3 inh conf: retest of human KCNK3 channel inhibitors, confirmation, CHO cells, FluxOR thallium flux, triplicate; shares compounds with KCNK3 block; ratio percent of control, % at 10 µM; 99% of 2,400 active; FluxOR fluorescence; 0% buffer, 100% carvedilol maximal block;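 active means ratio percent of control, averaged over triplicates, above buffer control mean plus 5 SD, cut at about 64% in these data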;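 further: ratio is the fluorescence rise from min to max over baseline after thallium stimulus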
KCNK3 noninduced: thallium flux inhibition in non-induced cells, primary screen, counter-screen for KCNK3 inhibitor project, cell-based, non-induced KCNK3 line, FluxOR thallium, triplicate. 40% of 2,400 active. thallium flux ratio (lower = more inhibition) at 10 µM. non-induced KCNK3 parental cells; stronger effect = lower value. shares compounds with KCNK3 block. AID 651747, 2012;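 active means thallium flux ratio, averaged over three wells, more than 5 SD below the buffer control mean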;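 further: host cells are CHO cells without KCNK3 induction; ratio is peak minus trough fluorescence over baseline then normalized to buffer controls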
* marks the source's active call; other numbers are inactive results; i = inactive; . = no result shown.

SMILES	KCNQ1 block	KCNK3 block	hERG protect	Kir21 block	KCNQ1 pot	KCNK9 inh	KCNK3 inh conf	KCNK3 noninduced
Oc1ccccc1-c1nc(N2CCN(Cc3ccccc3)CC2)c2ccccc2n1	i	-12*	-4	-0.01	i	-7.1*	100*	i
N/C(=N\O)c1cn(Cc2ccccc2Cl)c2ccccc12	i	i	-12	-3.6	i	i	.	.
CC(C)c1ccc(NC(=S)Nc2cccc3ccccc23)cc1	i	-8.9*	-8	0.02	i	i	105*	i
O=C(Cn1c(=O)n(-c2ccccc2)c(=O)c2sccc21)NCc1ccccc1	i	i	0	0.68	i	i	.	.
CC(/C=N/n1c(-c2ccccc2)n[nH]c1=S)=C\c1ccco1	i	i	-11	0.15	i	i	.	.
COC(=O)c1cc(S(=O)(=O)Nc2cccc(-c3cnco3)c2)oc1C	i	i	-10	-0.09	i	i	.	.
O=C(N/N=C/c1cc(Cl)c(O)c(Cl)c1)c1cc2c(ccc3ccccc32)o1	12*	-11*	-28	0.95	i	i	101*	0.15*
CCOC(=O)c1cc(-c2ccco2)nc2c1c(C)nn2-c1ccccc1	i	-9.4*	-6	-0.88	i	i	93*	i
O=C(CC1Oc2ccccc2NC1=O)NCc1ccccc1 (stereo not drawn)	i	i	-2	0.33	i	i	.	.
COC(=O)c1ccc2c(c1)C(C)(C)C(/C=C/c1ccc(OC)c(OC)c1OC)=[N+]2C	7*	-12*	-28	-7.2*	i	i	117*	0.09*
Cc1ccccc1C(=O)Oc1ccc2ccc(O)cc2c1	i	i	-7	0.38	i	i	.	.
Cc1[nH]c2ccccc2c1CCN(Cc1cccnc1)C(=S)Nc1ccc(F)cc1	i	-10*	-20	0.06	i	i	92*	0.15*
Cc1[nH]c2ccc(F)cc2c1CCN(Cc1cccnc1)C(=S)Nc1ccccc1	i	-10*	-20	3.7	i	i	91*	i
CCc1nnc(NC(=O)CN2C(=O)N(C)C3(CCCCC3)C2=O)s1	.	i	.	.	.	.	.	.
Cc1ccc(C)c(CSCC(=O)NCc2cccs2)c1	i	-11*	-3	-2.2	i	i	84*	i
C(=C\CSc1nnnn1-c1ccccc1)/CSc1nnnn1-c1ccccc1	i	-9.7*	-15	-1.9	i	i	106*	i
O=S(=O)(NC(=NCCc1ccc(Cl)cc1)c1ccccc1Cl)c1cccs1	i	-8.9*	-17	-2.6	i	i	114*	0.16*
Cc1cc(/C=N/NC(=O)c2ccccn2)c(C)n1-c1cccc([N+](=O)[O-])c1	i	-9*	-3	0.9	i	i	88*	i
COc1ccc(Cl)cc1NC(=O)N1CCN(c2ccccc2OC)CC1	i	-11*	-13	-0.07	i	i	82*	i
CC1=C(C(=O)Nc2cccc(C(=O)NC(C)c3ccccc3)c2)SCCO1 (stereo not drawn)	i	-8.9*	-13	-1.6	i	i	76*	i
COCCOC(=O)c1c(C)oc2ccc(OC(=O)c3c(OC)cccc3OC)cc12	i	-10*	-3	-0.98	i	i	104*	i
CCNc1ccc(S(=O)(=O)N(C)C)cc1NCC(=O)Nc1ccccc1Cl	i	i	-9	-2.4	i	i	.	.
CN(C)CCCN(C(=O)c1sc2ccccc2c1Cl)c1nc2ccc(F)cc2s1	i	i	-28	-2.9	i	i	.	.
CC(=O)OCC(=O)Nc1ccc(Br)c(C)c1	i	i	-9	2.3	i	i	.	.
CCOCCCNC(=O)C(NC(=O)Cc1cccs1)c1ccc(Cl)cc1 (stereo not drawn)	i	i	-4	0.08	i	i	.	.
SMILES	KCNQ1 block	KCNK3 block	hERG protect	Kir21 block	KCNQ1 pot	KCNK9 inh	KCNK3 inh conf	KCNK3 noninduced
Cc1cc(C)c(NC(=O)CCCN2CCN(C)CC2)c(C)c1	i	i	-3	-2	i	i	.	.
COc1ccc(C(=S)N2CCOCC2)cc1OC(=O)c1ccccc1Cl	i	i	-5	1.3	i	i	.	.
COc1ccc(CN(C)CC(=O)Nc2cccc3ccccc23)cc1F	i	-11*	-14	1.2	i	i	91*	i
O=C(COc1ccc(Cl)cc1)N(Cc1ccccc1)c1nc(-c2ccccc2)cs1	i	i	-13	-2.4	i	i	.	.
Cc1ccc(/C(N)=N/OC(=O)C(C)c2ccc([N+](=O)[O-])cc2)cc1 (stereo not drawn)	i	i	-11	1.2	i	i	.	.
O=C(CSc1nc2ccccc2c(=O)n1Cc1ccco1)c1ccc(F)cc1	i	-9.6*	-10	0.88	i	i	112*	i
Cc1ccc(NC(=O)N(Cc2ccco2)C(C)c2ccco2)cc1C (stereo not drawn)	i	-9*	-8	-0.52	i	i	110*	i
CC(C)(CNC(=O)c1cccc(S(=O)(=O)NCc2ccccc2)c1)N1CCOCC1	i	i	-6	0.89	i	i	.	.
Cc1ccc(/C=C/C(=O)c2ccccc2O)cc1	i	i	-7	0.02	i	i	.	.
CCC(C)(c1ccc(C(=O)OC)s1)c1ccc(C(=O)OC)s1	i	-9.1*	-7	-2.1	i	i	119*	0.14*
O=C(COC(=O)c1cc(=O)[nH]c2ccccc12)Nc1ccc(Cl)cn1	i	i	-17	0.89	i	i	.	.
